Laboratory results as given in ChEMBL document CHEMBL3112410, “Reaction intermediate analogues as bisubstrate inhibitors of pantothenate synthetase” (Bioorg Med Chem, 2014).
pKi: −log10 of the molar value. Active and inactive are the calls of the source. The calls are words filed in the database; no cut-off is given here.

Columns and labels:
[1] = tested on: Mycobacterium tuberculosis; assay: Antimycobacterial activity against PanC deficient Mycobacterium tuberculosis H37RvMA assessed as growth inhibition up to 2 mM after 7 to 14 days; assay type: functional
Outline: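 panC conditional knockdown (<5% wild-type PanC) grown to OD600 ~0.2 in 7H9 with Hyg 50 μg/mL, Km 25 μg/mL, Gm 5 μg/mL, diluted 500-fold. 2-fold serial dilutions from 4 mM starting concentration in 7H9 with half-strength antibiotics, with or without ATc (20 ng/mL) alone or ATc plus pantothenate (50 μg/mL). 37 °C, growth scored visually at 7, 10, 14 days.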

[2] = tested on: Mycobacterium tuberculosis; assay: Antimycobacterial activity against wild type Mycobacterium tuberculosis H37RvMA assessed as growth inhibition up to 250 uM after 7 to 14 days; assay type: functional
Outline: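 H37RvMA grown in 7H9 to OD600 ~0.2, diluted 500-fold into wells holding 2-fold serial compound dilutions (starting concentration 4 mM) in 7H9. Incubated at 37 °C. Growth was read by eye on days 7, 10 and 14.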

Pantothenate synthetase = biological target: T1, Pantothenate synthetase (Mycobacterium tuberculosis, UniProt P9WIL5); assay: Competitive inhibition of Mycobacterium tuberculosis recombinant PanC expressed in Escherichia coli BL21 (DE3) using pantoic acid and ATP as substrate by Michaelis-Menten equation analysis
T1 sequence (P9WIL5 whole entry): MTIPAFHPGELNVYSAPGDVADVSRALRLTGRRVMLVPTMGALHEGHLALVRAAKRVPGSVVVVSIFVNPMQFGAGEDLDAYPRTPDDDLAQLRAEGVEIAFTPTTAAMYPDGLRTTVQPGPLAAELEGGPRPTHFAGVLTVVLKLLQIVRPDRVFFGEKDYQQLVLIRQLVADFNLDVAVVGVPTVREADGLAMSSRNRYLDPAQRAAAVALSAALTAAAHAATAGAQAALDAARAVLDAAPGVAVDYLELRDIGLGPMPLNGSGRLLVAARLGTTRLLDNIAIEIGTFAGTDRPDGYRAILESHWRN
Outline: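 N-terminal His6 PanC (pET28b, BL21(DE3), Ni-NTA purified), 400 nM. Continuous MesG pyrophosphate-coupled assay with pyrophosphatase and purine nucleoside phosphorylase, A360, 25 °C. Buffer 100 mM HEPES pH 8.0, 10 mM MgCl2, up to 5% DMSO. Pantoic acid varied 50–300 μM at 2.6 mM ATP, 2.4 mM β-alanine, several fixed inhibitor levels, PanC-initiated. Initial rates fit to the competitive equation for Ki.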

Structure (SMILES) | growth inhibition (GI) [1] | growth inhibition (GI) [2] | pKi (Pantothenate synthetase)
CC(C)(C)[C@@H](O)C(=O)NS(=O)(=O)OC[C@H]1O[C@@H](n2cnc3c(N)ncnc32)[C@H](O)[C@@H]1O | inactive | inactive | 6.57
CC(C)(C)[C@@H](O)C(=O)NS(=O)(=O)OC[C@H]1C[C@@H](n2cnc3c(N)ncnc32)[C@H](O)[C@@H]1O | inactive | inactive | 6.06
CC(C)(C)[C@@H](O)C(=O)NS(=O)(=O)OC[C@H]1O[C@@H](n2cnc3c(N)ncnc32)[C@H](F)[C@@H]1O | inactive | inactive | 6.00
CC(C)(CO)[C@@H](O)CNS(=O)(=O)NC[C@H]1O[C@@H](n2cnc3c(N)ncnc32)[C@H](O)[C@@H]1O | inactive | inactive | 5.46
CC(C)(C)[C@@H](O)C(=O)NS(=O)(=O)OC[C@H]1O[C@@H](n2cnc3c(N)ncnc32)[C@@H](O)[C@@H]1O | inactive | inactive | 5.76
